In this assay the target is Cell division control protein 42 homolog (Homo sapiens) (UniProt P60953). The assay is described as follows: Cdc42 GTP Bmax and Kd shifts – biochemical, Mg buffer, varying GTP, mechanism study for Ras-family GTPase inhibitor project, late-stage follow-up (AID 2373). The settings on record: GST-Cdc42 beads, BODIPY-GTP binding, flow cytometry. Summed up:
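system = GST-Cdc42 on glutathione beads | medium = 1 mM MgCl2 (magnesium condition) | timing = beads loaded overnight at 4 °C, compound preincubation 2 min | signal = flow cytometry, median bead fluorescence at 530 nm | read-out = fitted GTP Bmax and Kd | benchmarks = DMSO vehicle in place of compound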
For orientation: In flow cytometry, cells or beads pass a laser one at a time.

Chain of Cell division control protein 42 homolog (Homo sapiens) (P60953 whole entry, looked up): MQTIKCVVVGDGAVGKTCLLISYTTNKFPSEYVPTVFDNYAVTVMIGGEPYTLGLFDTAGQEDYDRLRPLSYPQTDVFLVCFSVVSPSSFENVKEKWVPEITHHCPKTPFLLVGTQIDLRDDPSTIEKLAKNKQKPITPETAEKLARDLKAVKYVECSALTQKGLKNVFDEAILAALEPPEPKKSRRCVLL

As to `COc1ccc(C2CC(c3ccccc3)=NN2c2ccc(S(N)(=O)=O)cc2)cc1` (configuration not stated), under “at 10 µM, stronger effect = lower value”, the GTP Bmax with compound was 2320. The Kd (measured here: GTP affinity with compound) is 16.7 nM.

Broadly, the Kd is the free concentration of one partner at which half of the binding sites on the other are occupied at equilibrium, for simple one-to-one binding.

For the origin of these results see PubChem BioAssay AID2373 (NMMLSC, 2010).
